# Assay results published in ChEMBL document CHEMBL4354876, “A Selective Modulator of Peroxisome Proliferator-Activated Receptor γ with an Unprecedented Binding Mode” (J Med Chem, 2020).
# Activity calls are given as the source filed them. No cut-off for these calls is given here.
# Assays:
# [1] = target: T1, Peroxisome proliferator-activated receptor gamma (Homo sapiens) (UniProt P37231); assay: Selective modulation of PPARgamma in human HepG2 cells assessed as induction of adiponectin mRNA expression at 1 uM measured after 12 hrs by qPCR analysis; assay type: cell-based
# T1 sequence (whole entry): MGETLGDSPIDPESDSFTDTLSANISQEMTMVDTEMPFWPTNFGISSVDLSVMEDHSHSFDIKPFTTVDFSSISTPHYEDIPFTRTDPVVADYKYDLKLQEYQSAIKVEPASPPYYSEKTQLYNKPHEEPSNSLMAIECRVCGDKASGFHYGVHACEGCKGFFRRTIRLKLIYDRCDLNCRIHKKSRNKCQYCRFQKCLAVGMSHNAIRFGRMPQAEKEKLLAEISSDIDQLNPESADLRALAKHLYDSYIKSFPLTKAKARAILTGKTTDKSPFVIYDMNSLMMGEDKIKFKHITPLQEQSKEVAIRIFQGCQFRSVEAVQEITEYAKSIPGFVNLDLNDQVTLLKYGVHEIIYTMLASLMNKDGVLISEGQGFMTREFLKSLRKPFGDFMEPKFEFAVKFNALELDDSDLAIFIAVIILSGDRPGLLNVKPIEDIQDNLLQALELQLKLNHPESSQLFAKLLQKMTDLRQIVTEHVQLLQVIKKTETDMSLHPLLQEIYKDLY
# Summary of the method: (§1)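 HepG2 cells were incubated with test compound at 1 µM. mRNA of the PPARγ target genes adiponectin and ANGPTL4 was quantified. Mean±S.E.M., n≥3.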
# [2] = Partial agonist activity at recombinant PPARgamma LBD/N-terminal GFP-fused RXRalpha mutant LBD (unknown origin) assessed as increase in biotinylated-CBP peptide recruitment measured after 2 hrs by HTRF assay; set-up: species or system Homo sapiens
# Summary of the method: (§2)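 Cell-free HTRF assay of coactivator peptide recruitment (CBP or SRC-1) to the recombinant PPARγ:RXRα heterodimer.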
# [3] = tested on: NHDF; assay: (§3) Induction of adipogenesis in NHDF assessed as reduction in fibroblast differentiation into matured adipocytes at 2 uM administered on day 3 of differentiation 1 and day 5 of differentiation 2 followed by media refreshment at 2 days interval up to 13 days and measured on day 14 by Oil red O staining based light microscopic analysis; assay type: cell-based; details: human
# Summary of the method: (§4)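 Primary human fibroblasts (NHDF) were differentiated to mature adipocytes and treated with ligand or DMSO; the test compound was used at 0.2, 2 and 20 µM and the reference at 2 µM. Lipid accumulation was read by Oil Red O staining, with four replicates.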
# [4] = Partial agonist activity at recombinant PPARgamma LBD/N-terminal GFP-fused RXRalpha mutant LBD (unknown origin) assessed as increase in biotinylated-SRC1 peptide recruitment measured after 2 hrs by HTRF assay; set-up: species or system Homo sapiens; summary of the method: as §2
# [5] = target: T2, Peroxisome proliferator-activated receptor delta (Homo sapiens) (UniProt Q03181); assay: Partial agonist activity at Gal4-fused PPARdelta LBD (unknown origin) expressed in HEK293T cells after 14 to 16 hrs by dual-Glo luciferase assay relative to L165041; assay type: cell-based
# T2 sequence (whole entry): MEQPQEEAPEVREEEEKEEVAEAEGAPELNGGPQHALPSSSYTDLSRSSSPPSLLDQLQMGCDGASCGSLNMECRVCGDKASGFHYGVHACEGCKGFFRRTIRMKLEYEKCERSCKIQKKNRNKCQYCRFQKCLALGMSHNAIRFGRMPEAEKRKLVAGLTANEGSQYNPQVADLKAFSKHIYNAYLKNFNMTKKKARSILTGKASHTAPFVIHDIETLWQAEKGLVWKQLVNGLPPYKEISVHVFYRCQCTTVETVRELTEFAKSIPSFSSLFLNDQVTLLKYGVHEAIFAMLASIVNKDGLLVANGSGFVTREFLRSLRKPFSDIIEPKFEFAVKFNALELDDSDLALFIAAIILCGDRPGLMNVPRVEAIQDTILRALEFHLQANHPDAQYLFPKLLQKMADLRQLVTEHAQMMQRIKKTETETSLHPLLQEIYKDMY
# Summary of the method: (§5)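 Gal4 hybrid reporter assay in transiently transfected HEK293T cells. Constructs fuse the yeast Gal4 DNA-binding domain to the human receptor LBD. Firefly luciferase is the reporter. Constitutive renilla luciferase monitors transfection efficiency and toxicity. EC50 and maximal relative activation are reported as mean±S.E.M., n≥3.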
# [6] = tested on: NHDF; assay: as §3, with “adipocytes at 0.2 to 20 uM administered” for “adipocytes at 2 uM administered”; assay type: cell-based; details: human; summary of the method: as §4
# [7] = target: T3, Peroxisome proliferator-activated receptor alpha (Homo sapiens, UniProt Q07869); assay: Partial agonist activity at Gal4-fused PPARalpha LBD (unknown origin) expressed in HEK293T cells after 14 to 16 hrs by dual-Glo luciferase assay; assay type: cell-based; summary of the method: as §5
# T3 sequence (Q07869 whole entry): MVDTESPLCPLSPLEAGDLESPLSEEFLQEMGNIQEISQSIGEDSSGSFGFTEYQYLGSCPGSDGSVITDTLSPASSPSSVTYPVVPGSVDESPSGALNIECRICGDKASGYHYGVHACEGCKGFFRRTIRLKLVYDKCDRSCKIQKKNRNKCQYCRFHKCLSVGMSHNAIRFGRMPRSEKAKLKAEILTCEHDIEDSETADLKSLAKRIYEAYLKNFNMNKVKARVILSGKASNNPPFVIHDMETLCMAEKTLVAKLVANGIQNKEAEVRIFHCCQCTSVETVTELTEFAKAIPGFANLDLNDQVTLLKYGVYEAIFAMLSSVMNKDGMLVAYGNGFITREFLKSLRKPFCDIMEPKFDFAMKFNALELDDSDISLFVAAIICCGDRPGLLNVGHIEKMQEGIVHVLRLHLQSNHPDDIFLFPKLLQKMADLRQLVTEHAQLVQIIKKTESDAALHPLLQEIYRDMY
# [8] = target: T4, Peroxisome proliferator-activated receptor gamma (Homo sapiens, UniProt P37231); assay: Partial agonist activity at recombinant N-terminal GFP-fused PPARgamma LBD (unknown origin) assessed as increase in biotinylated-SRC1 peptide recruitment measured after 2 hrs by HTRF assay
# T4 sequence (P37231 whole entry): T1 sequence (whole entry)
# [9] = target: T4, Peroxisome proliferator-activated receptor gamma; assay: Selective modulation of PPARgamma in human HepG2 cells assessed as induction of ANGPTL4 mRNA expression at 1 uM measured after 12 hrs by qPCR analysis; assay type: cell-based; details: hepg2, 12 h; summary of the method: as §1
# [10] = target: Retinoic acid receptor (Homo sapiens) (UniProt P13631+P10826+P10276); assay: Agonist activity at RAR (unknown origin) at 10 uM; assay type: protein assay
# Retinoic acid receptor (Homo sapiens), sequence (P10276 whole entry, looked up, the tested form may be a part): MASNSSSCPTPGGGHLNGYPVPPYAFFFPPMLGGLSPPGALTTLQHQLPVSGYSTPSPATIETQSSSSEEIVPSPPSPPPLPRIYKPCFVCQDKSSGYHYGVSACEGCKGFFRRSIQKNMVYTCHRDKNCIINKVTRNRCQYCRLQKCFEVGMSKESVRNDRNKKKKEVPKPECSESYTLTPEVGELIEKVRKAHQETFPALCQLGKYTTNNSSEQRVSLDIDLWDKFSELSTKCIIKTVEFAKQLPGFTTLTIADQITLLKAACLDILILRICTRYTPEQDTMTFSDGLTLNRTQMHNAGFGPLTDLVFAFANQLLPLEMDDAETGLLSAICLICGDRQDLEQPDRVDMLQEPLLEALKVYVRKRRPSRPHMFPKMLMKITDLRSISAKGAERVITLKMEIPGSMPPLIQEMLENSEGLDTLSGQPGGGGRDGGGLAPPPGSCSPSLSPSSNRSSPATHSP
# Retinoic acid receptor (Homo sapiens), sequence (P10826 whole entry, looked up, the tested form may be a part): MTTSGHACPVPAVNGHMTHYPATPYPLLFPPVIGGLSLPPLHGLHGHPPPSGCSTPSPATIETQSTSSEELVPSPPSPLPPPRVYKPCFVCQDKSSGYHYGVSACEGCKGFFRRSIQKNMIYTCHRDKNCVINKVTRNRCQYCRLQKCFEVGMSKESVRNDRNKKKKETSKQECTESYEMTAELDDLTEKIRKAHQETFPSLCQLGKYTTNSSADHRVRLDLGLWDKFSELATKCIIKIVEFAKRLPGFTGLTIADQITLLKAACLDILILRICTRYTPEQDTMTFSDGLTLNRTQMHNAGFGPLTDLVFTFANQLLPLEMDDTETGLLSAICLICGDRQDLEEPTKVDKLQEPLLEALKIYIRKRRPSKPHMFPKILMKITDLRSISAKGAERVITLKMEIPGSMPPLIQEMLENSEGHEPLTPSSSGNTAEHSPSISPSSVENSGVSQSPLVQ
# Retinoic acid receptor (Homo sapiens), sequence (P13631 whole entry, looked up, the tested form may be a part): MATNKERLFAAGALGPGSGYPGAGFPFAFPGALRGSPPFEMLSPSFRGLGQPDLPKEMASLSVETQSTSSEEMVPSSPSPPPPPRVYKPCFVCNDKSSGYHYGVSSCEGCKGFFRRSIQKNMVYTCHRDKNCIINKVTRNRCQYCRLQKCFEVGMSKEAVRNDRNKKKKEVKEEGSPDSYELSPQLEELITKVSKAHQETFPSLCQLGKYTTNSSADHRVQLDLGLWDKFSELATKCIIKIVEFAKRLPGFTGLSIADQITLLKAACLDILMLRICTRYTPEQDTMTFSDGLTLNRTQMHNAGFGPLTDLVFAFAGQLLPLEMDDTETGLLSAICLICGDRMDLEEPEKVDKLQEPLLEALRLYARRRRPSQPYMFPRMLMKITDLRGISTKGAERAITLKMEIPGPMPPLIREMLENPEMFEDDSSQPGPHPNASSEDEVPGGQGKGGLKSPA
# [11] = target: T5, Peroxisome proliferator-activated receptor alpha (Homo sapiens) (UniProt Q07869); assay: Partial agonist activity at Gal4-fused PPARalpha LBD (unknown origin) expressed in HEK293T cells after 14 to 16 hrs by dual-Glo luciferase assay relative to GW7647; assay type: cell-based; summary of the method: as §5
# T5 sequence (whole entry): T3 sequence (Q07869 whole entry)
# [12] = target: T6, Peroxisome proliferator-activated receptor delta (Homo sapiens, UniProt Q03181); assay: Partial agonist activity at Gal4-fused PPARdelta LBD (unknown origin) expressed in HEK293T cells after 14 to 16 hrs by dual-Glo luciferase assay; assay type: cell-based; summary of the method: as §5
# T6 sequence (Q03181 whole entry): T2 sequence (whole entry)
# [13] = target: Liver X receptor (Homo sapiens) (UniProt Q13133+P55055); assay: Agonist activity at LXR (unknown origin) at 10 uM; assay type: protein assay
# [14] = target: T1, Peroxisome proliferator-activated receptor gamma (Homo sapiens); assay: Partial agonist activity at Gal4-fused PPARgamma LBD (unknown origin) expressed in HEK293T cells after 14 to 16 hrs by dual-Glo luciferase assay relative to pioglitazone; assay type: cell-based; summary of the method: as §5
# [15] = Stability in Sprague-Dawley rat liver microsomes assessed as parent compound remaining at 10 uM after 60 mins by HPLC analysis; assay type: ADME, Microsome; details: read-out: Stability
# Summary of the method: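 Incubation with rat liver microsomes, measuring compound remaining after 60 minutes.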
# [16] = target: T4, Peroxisome proliferator-activated receptor gamma; assay: Partial agonist activity at Gal4-fused PPARgamma LBD (unknown origin) expressed in HEK293T cells after 14 to 16 hrs by dual-Glo luciferase assay; assay type: cell-based; summary of the method: as §5
# [17] = target: Retinoid X receptor (Homo sapiens) (UniProt P28702+P48443+P19793); assay: Agonist activity at RXR (unknown origin) at 10 uM; assay type: protein assay
# Retinoid X receptor (Homo sapiens), sequence (P19793 whole entry, looked up): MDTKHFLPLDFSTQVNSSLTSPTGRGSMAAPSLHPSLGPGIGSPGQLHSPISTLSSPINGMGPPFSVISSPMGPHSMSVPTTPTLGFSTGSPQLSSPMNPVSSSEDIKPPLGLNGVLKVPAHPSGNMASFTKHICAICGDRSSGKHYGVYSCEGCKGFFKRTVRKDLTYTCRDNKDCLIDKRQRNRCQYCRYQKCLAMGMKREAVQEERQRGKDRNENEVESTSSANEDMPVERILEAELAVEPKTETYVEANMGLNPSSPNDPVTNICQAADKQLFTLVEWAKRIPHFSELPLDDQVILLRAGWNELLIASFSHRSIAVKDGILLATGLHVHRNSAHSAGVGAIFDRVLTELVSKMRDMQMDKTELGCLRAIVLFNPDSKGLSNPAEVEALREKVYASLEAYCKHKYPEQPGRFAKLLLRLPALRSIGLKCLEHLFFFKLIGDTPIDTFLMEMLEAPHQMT
# Retinoid X receptor (Homo sapiens), sequence (P28702 whole entry, looked up): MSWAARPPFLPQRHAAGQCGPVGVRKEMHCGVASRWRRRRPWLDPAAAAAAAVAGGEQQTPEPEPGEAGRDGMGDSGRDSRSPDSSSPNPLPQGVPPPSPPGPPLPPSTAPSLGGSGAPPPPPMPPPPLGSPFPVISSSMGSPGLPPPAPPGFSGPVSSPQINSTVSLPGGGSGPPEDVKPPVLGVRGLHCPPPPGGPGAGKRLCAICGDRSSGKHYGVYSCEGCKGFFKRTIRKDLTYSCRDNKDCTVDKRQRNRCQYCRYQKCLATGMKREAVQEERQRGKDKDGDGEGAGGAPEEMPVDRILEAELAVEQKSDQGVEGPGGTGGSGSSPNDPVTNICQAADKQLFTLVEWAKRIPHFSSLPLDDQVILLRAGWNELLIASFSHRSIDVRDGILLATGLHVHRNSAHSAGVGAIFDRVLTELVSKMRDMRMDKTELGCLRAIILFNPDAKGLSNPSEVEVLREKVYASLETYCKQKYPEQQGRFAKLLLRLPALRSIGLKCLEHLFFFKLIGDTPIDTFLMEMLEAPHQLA
# Retinoid X receptor (Homo sapiens), sequence (P48443 whole entry, looked up): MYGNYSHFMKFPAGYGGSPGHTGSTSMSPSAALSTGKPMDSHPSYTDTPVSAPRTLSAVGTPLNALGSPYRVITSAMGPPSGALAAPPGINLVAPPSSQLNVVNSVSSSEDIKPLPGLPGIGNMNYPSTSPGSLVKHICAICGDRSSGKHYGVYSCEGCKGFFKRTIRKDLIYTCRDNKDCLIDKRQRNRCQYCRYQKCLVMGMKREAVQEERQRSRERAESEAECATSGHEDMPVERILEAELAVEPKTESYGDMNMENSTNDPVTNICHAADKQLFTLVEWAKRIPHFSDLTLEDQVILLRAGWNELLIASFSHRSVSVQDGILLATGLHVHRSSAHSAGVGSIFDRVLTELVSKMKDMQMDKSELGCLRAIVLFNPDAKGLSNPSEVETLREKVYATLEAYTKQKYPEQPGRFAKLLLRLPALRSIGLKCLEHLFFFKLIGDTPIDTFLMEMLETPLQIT
# [18] = target: T7, Bile acid receptor (Homo sapiens) (UniProt Q96RI1); assay: Agonist activity at FXR (unknown origin) at 10 uM
# T7 sequence (whole entry): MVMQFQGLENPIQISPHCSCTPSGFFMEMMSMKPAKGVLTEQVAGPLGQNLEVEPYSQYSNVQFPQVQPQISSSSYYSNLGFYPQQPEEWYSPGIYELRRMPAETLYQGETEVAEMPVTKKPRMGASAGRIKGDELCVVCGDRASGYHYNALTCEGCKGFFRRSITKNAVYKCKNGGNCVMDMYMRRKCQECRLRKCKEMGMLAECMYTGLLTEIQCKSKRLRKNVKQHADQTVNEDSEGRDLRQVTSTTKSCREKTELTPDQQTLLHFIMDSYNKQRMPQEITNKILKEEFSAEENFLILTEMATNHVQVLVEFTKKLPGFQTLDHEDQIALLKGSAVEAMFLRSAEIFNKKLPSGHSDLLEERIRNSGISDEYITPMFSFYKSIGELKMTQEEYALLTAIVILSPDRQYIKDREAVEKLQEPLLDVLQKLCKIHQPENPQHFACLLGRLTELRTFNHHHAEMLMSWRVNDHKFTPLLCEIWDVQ
# [19] = target: T4, Peroxisome proliferator-activated receptor gamma; assay: Partial agonist activity at recombinant N-terminal GFP-fused PPARgamma LBD (unknown origin) assessed as increase in biotinylated-CBP peptide recruitment measured after 2 hrs by HTRF assay
# Summary of the method: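 Cell-free HTRF assay of CBP coactivator recruitment to recombinant PPARγ protein.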
Activity [1],EC50 [2] [nM],EC50 [4] [nM],max activation [5] [%],EC50 [7] [nM],EC50 [8] [nM],Activity [10],max activation [11] [%],EC50 [12] [nM],Activity [13],max activation [14] [%],"remaining at 1 h, 10 µM [15] [%]",EC50 [16] [nM],Activity [17],Activity [18],EC50 [19] [nM],SMILES,Activity [3],Activity [6],Activity [9]
Active,121,116,,,,,,,,,,,,,,CN(CCOc1ccc(CC2SC(=O)NC2=O)cc1)c1ccccn1 (configuration not stated) [ROSIGLITAZONE],Toxic,,
Active,437,887,12,500,107,inactive,29,400,inactive,67,80,2.2,inactive,inactive,197,CCCCCCC(Sc1nc2ccc(NS(=O)(=O)c3ccc(Cl)cc3Cl)cc2s1)C(=O)O (configuration not stated),,Non-Toxic,Not Active
